Experimental data published in ChEMBL document CHEMBL2439973, “Discovery of VU0409106: A negative allosteric modulator of mGlu5 with activity in a mouse model of anxiety” (Bioorg Med Chem Lett, 2013).
The source made the active and inactive calls.

Key:
Mus musculus [1] = assay: Anxiolytic activity in ip dosed Harlan CD-1 mouse assessed as inhibition of marble burying behavior; type: functional, organism-based
How it was run: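 Marble burying in mice with deep bedding; compound given IP at a range of doses with 15 min pretreatment, n = 8 per dose; marbles buried counted, brain samples collected right after testing for exposure; comparison to vehicle by Dunnett's test.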

[2] = biological target: Sodium-dependent noradrenaline transporter (Homo sapiens) (UniProt P23975); assay: Displacement of [125I]-RTI-55 from human recombinant NET expressed in MDCK cells at 10 uM relative to control; type: cell-based
How it was run: (§1)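 Tested once at 10 μM in a commercial radioligand binding panel of 68 GPCRs, ion channels, kinases and transporters. Activity is given as displacement of each radioligand relative to control.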

[3] = biological target: Sodium-dependent dopamine transporter (Homo sapiens) (UniProt Q01959); assay: Displacement of [125I]-RTI-55 from human recombinant DAT expressed in CHO-K1 cells at 10 uM relative to control; type: cell-based; how it was run: as §1
[4] = biological target: Substance-P receptor (Homo sapiens) (UniProt P25103); assay: Displacement of [3H]-Substance P from human recombinant tachykinin NK1 receptor expressed in CHO cells at 10 uM relative to control; type: cell-based
[5] = biological target: Sigma non-opioid intracellular receptor 1 (Homo sapiens) (UniProt Q99720); assay: Displacement of [3H]-Haloperidol from sigma1 receptor in human Jurkat cells at 10 uM relative to control; type: cell-based; how it was run: as §1
Rattus norvegicus [6] = species: Rattus norvegicus; assay: Displacement of [35S]-ATP-alpha-S from purinergic P2Y receptor in rat brain at 10 uM relative to control; type: tissue-based; how it was run: as §1
Oryctolagus cuniculus = species: Oryctolagus cuniculus; assay: Displacement of [3H]-alpha,beta-Methylene-ATP from purinergic P2x receptor in rabbit urinary bladder at 10 uM relative to control
[7] = biological target: Prostaglandin E2 receptor EP4 subtype (Homo sapiens) (UniProt P35408); assay: Displacement of [3H]-PGE2 from human recombinant prostanoid EP4 receptor expressed in rat Chem-1 cells at 10 uM relative to control; type: cell-based
[8] = biological target: Platelet-activating factor receptor (Homo sapiens) (UniProt P25105); assay: Displacement of [3H]-PAF from platelet activating factor receptor in human platelets at 10 uM relative to control; how it was run: as §1
Mus musculus [9] = species: Mus musculus; assay: Displacement of [3H]-PDBu from phorbol ester receptor in mouse brain at 10 uM relative to control; type: tissue-based; how it was run: as §1
IMR-32 = assay: Displacement of [125I] Epibatidine from nicotinic acetylcholine receptor in human IMR32 cells at 10 uM relative to control; type: cell-based; how it was run: as §1
[10] = biological target: Cysteinyl leukotriene receptor 1 (Homo sapiens) (UniProt Q9Y271); assay: Displacement of [3H]-LTD4 from human recombinant leukotriene cysteinyl CysLT1 receptor expressed in CHO-K1 cells at 10 uM relative to control; type: cell-based; how it was run: as §1
[11] = biological target: T1, Glutamate NMDA receptor (Rattus norvegicus) (UniProt P35439+Q00959+Q00960+Q00961+Q62645+Q8VHN2+Q9R1M7); assay: Displacement of [3H]-MDL 105,519 from NMDA receptor glycine binding site in rat cerebral cortex at 10 uM relative to control; type: tissue-based; how it was run: as §1
[12] = biological target: T1, Glutamate NMDA receptor (Rattus norvegicus); assay: Displacement of [3H]-TCP from NMDA receptor phencyclidine binding site in rat cerebral cortex at 10 uM relative to control; type: tissue-based
Rattus norvegicus [13] = species: Rattus norvegicus; assay: Displacement of [3H]-Muscimol from central-type GABAA receptor muscimol binding site in cerebellum-less rat brain homogenate at 10 uM relative to control; type: tissue-based; how it was run: as §1
[14] = biological target: Estrogen receptor (Homo sapiens) (UniProt P03372); assay: Displacement of [3H]-Estradiol from human recombinant ERalpha receptor expressed in insect Sf9 cells at 10 uM relative to control; how it was run: as §1
[15] = biological target: Epidermal growth factor receptor (Homo sapiens) (UniProt P00533); assay: Displacement of [125I]-EGF from epidermal growth factor receptor in human A431 cells at 10 uM relative to control; type: cell-based; conditions: A-431; how it was run: as §1
[16] = biological target: Endothelin-1 receptor (Homo sapiens) (UniProt P25101); assay: Displacement of [125I]-Endothelin-1 from human recombinant ETA receptor expressed in CHO-K1 cells at 10 uM relative to control; type: cell-based; how it was run: as §1
[17] = biological target: D(1A) dopamine receptor (Homo sapiens) (UniProt P21728); assay: Displacement of [3H]-SCH-23390 from human recombinant dopamine D1 receptor expressed in CHO cells at 10 uM relative to control; type: cell-based
Rattus norvegicus [18] = species: Rattus norvegicus; assay: Displacement of [3H]-Nitrendipine from L-type calcium channel dihydropyridine binding site in rat cerebral cortex at 10 uM relative to control; type: tissue-based; how it was run: as §1
[19] = biological target: Androgen receptor (Homo sapiens) (UniProt P10275); assay: Displacement of [3H]-Methyltrienolone from androgen receptor in human LNCAP cells at 10 uM relative to control; type: cell-based; how it was run: as §1
[20] = biological target: Alpha-1D adrenergic receptor (Homo sapiens) (UniProt P25100); assay: Displacement of [3H]-Prazosin from human recombinant adrenergic alpha1D receptor expressed in HEK293 cells at 10 uM relative to control; type: cell-based
[21] = biological target: Alpha-1B adrenergic receptor (Rattus norvegicus) (UniProt P15823); assay: Displacement of [3H]-Prazosin from adrenergic alpha1B receptor in rat liver at 10 uM relative to control
[22] = biological target: Alpha-2A adrenergic receptor (Homo sapiens) (UniProt P08913); assay: Displacement of [3H]-Rauwolscine from human recombinant adrenergic alpha2A receptor expressed in CHO-K1 cells at 10 uM relative to control; type: cell-based
[23] = biological target: Adenosine receptor A1 (Homo sapiens) (UniProt P30542); assay: Displacement of [3H]-DPCPX from human recombinant adenosine A1 receptor expressed in CHO cells at 10 uM relative to control; type: cell-based; how it was run: as §1
[24] = biological target: Metabotropic glutamate receptor 8 (Rattus norvegicus) (UniProt P70579); assay: Allosteric modulation of rat mGlu8 receptor expressed in HEK293 cells coexpressing G protein-activated inward rectifier potassium channel assessed as effect on glutamate-induced thallium flux at 10 uM; type: cell-based
[25] = biological target: Metabotropic glutamate receptor 7 (Rattus norvegicus) (UniProt P35400); assay: Allosteric modulation of rat mGlu7 receptor expressed in HEK293 cells coexpressing G protein-activated inward rectifier potassium channel assessed as effect on L-AP4-induced thallium flux at 10 uM; type: cell-based
[26] = biological target: Metabotropic glutamate receptor 4 (Rattus norvegicus) (UniProt P31423); assay: Allosteric modulation of rat mGlu4 receptor expressed in HEK293 cells coexpressing G protein-activated inward rectifier potassium channel assessed as effect on glutamate-induced thallium flux at 10 uM; type: cell-based
[27] = biological target: Metabotropic glutamate receptor 3 (Rattus norvegicus) (UniProt P31422); assay: Allosteric modulation of rat mGlu3 receptor expressed in HEK293 cells coexpressing G protein-activated inward rectifier potassium channel assessed as effect on glutamate-induced thallium flux at 10 uM; type: cell-based
Brain [28] = assay: AUC in CD-1 mouse brain at 10 mg/kg, ip by LC-MS/MS analysis; type: ADME, organism-based; parameters: dose 10 mg/kg, route intraperitoneal; conditions: in vivo
[29] = Cmax in CD-1 mouse brain at 10 mg/kg, ip by LC-MS/MS analysis; type: ADME, organism-based; parameters: dose 10 mg/kg, route intraperitoneal
Brain [30] = assay: Tmax in CD-1 mouse brain at 10 mg/kg, ip by LC-MS/MS analysis; type: ADME, organism-based; parameters: dose 10 mg/kg, route intraperitoneal; conditions: in vivo
Plasma = assay: Cmax in CD-1 mouse plasma at 10 mg/kg, ip by LC-MS/MS analysis; type: ADME, organism-based; parameters: dose 10 mg/kg, route intraperitoneal; conditions: in vivo
Brain [31] = assay: Fraction unbound in mouse brain homogenates by equilibrium dialysis technique; type: ADME, tissue-based; conditions: brain homogenate

Sequence of Estrogen receptor (Homo sapiens) (P03372 whole entry): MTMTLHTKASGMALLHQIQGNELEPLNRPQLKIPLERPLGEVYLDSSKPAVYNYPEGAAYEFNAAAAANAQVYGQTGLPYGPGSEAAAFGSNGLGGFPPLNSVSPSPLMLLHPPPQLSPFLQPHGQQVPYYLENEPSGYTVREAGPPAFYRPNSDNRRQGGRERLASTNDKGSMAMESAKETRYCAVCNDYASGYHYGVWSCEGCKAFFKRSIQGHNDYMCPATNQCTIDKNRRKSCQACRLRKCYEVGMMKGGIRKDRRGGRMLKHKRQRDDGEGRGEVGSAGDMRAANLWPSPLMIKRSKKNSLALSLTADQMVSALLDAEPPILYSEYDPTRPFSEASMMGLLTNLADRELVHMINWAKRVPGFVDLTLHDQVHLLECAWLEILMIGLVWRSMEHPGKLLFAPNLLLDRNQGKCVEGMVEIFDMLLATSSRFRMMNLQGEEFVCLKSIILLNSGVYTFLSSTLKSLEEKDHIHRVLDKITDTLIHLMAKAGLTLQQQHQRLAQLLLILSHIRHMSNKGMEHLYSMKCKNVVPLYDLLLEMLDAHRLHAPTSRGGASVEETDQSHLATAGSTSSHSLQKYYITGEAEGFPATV
Sequence of Alpha-1D adrenergic receptor (Homo sapiens) (P25100 whole entry): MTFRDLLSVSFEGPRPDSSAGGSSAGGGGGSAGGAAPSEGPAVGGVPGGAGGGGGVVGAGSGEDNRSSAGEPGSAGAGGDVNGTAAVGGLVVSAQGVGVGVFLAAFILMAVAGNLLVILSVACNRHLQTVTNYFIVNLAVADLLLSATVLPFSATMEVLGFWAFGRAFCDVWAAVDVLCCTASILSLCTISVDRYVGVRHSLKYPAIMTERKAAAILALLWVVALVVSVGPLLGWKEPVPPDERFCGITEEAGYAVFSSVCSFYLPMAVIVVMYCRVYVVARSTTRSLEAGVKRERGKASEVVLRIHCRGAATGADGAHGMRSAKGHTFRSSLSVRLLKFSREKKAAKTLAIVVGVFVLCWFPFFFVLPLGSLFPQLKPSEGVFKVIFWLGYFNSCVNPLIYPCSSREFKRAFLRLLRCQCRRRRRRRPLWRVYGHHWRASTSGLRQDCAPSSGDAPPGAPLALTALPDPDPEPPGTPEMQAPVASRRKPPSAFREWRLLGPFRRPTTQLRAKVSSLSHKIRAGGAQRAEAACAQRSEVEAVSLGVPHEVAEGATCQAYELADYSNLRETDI
Sequence of Androgen receptor (Homo sapiens) (P10275 whole entry): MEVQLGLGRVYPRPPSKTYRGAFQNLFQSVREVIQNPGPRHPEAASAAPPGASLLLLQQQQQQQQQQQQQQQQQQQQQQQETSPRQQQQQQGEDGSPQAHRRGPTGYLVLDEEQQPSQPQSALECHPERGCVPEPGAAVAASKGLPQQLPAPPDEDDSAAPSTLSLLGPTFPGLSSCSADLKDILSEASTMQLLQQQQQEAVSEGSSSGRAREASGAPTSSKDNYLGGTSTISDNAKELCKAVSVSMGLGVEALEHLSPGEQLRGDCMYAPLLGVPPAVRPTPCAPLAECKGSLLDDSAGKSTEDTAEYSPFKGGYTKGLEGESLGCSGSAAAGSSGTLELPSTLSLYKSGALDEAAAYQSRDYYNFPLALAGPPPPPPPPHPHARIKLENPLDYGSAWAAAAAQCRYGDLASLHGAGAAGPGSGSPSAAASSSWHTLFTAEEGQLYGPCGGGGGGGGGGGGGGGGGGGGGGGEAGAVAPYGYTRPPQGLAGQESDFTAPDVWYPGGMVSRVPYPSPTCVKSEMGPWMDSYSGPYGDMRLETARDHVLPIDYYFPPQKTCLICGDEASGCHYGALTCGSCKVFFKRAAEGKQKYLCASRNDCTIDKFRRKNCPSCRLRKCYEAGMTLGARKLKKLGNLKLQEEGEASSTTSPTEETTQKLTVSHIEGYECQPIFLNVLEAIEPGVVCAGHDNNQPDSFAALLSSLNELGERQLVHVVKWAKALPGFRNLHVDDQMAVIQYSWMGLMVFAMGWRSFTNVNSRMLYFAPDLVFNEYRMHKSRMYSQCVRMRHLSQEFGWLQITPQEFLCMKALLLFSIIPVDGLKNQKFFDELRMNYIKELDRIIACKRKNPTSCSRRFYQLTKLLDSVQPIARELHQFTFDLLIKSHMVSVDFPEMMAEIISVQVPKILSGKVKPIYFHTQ
Sequence of Alpha-2A adrenergic receptor (Homo sapiens) (P08913 whole entry): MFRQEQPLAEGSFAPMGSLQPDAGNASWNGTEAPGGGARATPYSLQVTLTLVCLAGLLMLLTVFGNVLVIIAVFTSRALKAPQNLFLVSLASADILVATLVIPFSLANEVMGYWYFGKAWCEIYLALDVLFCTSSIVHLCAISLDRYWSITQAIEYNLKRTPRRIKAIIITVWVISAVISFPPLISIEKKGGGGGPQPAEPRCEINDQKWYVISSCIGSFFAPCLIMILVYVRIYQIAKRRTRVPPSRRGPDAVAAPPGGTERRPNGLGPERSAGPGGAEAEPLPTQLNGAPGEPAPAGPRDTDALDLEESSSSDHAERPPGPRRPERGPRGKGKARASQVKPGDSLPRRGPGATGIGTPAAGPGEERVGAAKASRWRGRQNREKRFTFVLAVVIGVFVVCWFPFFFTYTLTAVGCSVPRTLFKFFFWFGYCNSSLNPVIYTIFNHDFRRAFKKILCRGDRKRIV
Sequence of Epidermal growth factor receptor (Homo sapiens) (P00533 whole entry): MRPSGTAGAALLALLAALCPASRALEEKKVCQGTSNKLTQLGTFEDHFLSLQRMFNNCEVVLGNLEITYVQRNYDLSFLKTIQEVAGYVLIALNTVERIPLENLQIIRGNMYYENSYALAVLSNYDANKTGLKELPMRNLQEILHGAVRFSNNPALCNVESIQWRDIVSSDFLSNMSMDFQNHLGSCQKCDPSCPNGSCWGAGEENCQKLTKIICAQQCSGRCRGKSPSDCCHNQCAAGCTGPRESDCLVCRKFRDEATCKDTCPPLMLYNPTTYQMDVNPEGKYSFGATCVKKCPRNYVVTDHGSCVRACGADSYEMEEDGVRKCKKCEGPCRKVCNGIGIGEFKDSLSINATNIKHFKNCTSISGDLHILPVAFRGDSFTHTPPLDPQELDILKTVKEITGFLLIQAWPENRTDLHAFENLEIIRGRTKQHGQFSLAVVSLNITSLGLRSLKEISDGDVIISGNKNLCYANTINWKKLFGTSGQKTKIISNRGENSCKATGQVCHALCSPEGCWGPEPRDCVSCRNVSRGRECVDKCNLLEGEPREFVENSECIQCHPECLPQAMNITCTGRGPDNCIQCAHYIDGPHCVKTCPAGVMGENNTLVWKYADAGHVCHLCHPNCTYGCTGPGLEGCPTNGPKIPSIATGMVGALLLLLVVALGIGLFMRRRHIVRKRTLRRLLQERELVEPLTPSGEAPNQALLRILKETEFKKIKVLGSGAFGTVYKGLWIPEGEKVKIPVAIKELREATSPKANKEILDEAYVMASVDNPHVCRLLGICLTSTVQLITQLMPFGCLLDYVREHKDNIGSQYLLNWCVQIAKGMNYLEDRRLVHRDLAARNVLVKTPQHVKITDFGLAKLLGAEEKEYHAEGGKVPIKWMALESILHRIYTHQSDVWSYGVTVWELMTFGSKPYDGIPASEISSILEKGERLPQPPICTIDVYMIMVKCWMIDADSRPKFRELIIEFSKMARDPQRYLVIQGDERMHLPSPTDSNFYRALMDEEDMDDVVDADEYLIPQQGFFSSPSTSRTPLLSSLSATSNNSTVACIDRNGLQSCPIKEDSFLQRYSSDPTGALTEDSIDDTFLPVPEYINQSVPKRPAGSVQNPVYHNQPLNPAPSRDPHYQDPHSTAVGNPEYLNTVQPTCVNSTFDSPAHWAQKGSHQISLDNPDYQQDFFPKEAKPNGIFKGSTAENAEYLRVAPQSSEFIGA
Sequence of Metabotropic glutamate receptor 4 (Rattus norvegicus) (P31423 whole entry): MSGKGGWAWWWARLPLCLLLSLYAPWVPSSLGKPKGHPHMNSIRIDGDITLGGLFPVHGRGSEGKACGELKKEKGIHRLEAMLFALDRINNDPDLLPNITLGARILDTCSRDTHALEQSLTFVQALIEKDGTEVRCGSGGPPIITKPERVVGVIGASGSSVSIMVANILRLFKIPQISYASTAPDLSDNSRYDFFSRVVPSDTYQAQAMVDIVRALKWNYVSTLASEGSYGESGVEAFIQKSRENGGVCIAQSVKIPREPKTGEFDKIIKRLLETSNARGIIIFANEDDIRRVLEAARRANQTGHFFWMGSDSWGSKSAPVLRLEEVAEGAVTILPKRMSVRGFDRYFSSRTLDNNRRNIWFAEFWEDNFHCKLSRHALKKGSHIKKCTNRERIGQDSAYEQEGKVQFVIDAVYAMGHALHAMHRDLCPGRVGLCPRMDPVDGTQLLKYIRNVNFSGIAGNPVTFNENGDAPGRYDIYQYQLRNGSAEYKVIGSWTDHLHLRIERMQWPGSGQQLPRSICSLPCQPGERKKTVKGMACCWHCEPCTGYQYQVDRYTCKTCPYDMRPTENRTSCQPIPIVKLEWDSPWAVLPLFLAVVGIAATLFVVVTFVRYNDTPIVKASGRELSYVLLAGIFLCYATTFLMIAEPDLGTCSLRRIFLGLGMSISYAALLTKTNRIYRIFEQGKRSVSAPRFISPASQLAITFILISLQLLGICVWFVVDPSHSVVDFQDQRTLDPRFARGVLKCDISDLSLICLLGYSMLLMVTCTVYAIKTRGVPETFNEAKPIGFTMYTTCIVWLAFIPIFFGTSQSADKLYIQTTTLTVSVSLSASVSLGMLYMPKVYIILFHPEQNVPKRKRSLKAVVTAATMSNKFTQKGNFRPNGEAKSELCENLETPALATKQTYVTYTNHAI
Sequence of Cysteinyl leukotriene receptor 1 (Homo sapiens) (Q9Y271 whole entry): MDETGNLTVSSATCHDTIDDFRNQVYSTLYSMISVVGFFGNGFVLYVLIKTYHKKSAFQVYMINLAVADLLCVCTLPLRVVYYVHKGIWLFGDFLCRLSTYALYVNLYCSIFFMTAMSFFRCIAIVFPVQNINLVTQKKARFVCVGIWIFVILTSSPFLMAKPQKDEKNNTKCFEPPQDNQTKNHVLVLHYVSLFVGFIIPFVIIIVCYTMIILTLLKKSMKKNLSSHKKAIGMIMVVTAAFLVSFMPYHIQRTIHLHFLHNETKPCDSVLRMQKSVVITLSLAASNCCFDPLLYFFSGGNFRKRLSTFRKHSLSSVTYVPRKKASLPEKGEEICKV

Cc1csc(NC(=O)c2cc(F)cc(Oc3cncnc3)c2)n1
active: inhibition (Mus musculus [1]) Dose-dependent effect
inactive: Activity [24] | Activity [25] | Activity [26] | Activity [27]
15 min: Tmax (Brain [30])
0.082: Fu (Brain [31])
1450 ng/mL: Cmax (Plasma)
696 ng·h/g: AUC (Brain [28])
> 35%: inhibition [2] | inhibition [3] | inhibition [4] | inhibition [5] | inhibition (Rattus norvegicus [6]) | inhibition (Oryctolagus cuniculus) | inhibition [7] | inhibition [8] | inhibition (Mus musculus [9]) | inhibition (IMR-32) | inhibition [10] | inhibition [11] | inhibition [12] | inhibition (Rattus norvegicus [13]) | inhibition [14] | inhibition [15] | inhibition [16] | inhibition [17] | inhibition (Rattus norvegicus [18]) | inhibition [19] | inhibition [20] | inhibition [21] | inhibition [22] | inhibition [23]
1350 ng/g: Cmax [29]
